Data as given in ChEMBL document CHEMBL1125291, “New 8-(trifluoromethyl)-substituted quinolones. The benefits of the 8-fluoro group with reduced phototoxic risk” (1992).
Values after ≈ are worked out from the molar mass of the structure shown.

Columns and labels:
[1] = organism: Mus musculus; assay: Days of the first positive reaction in […] mice.; format: functional
Summary of the method: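 Phototoxic skin reaction test in depilated female CD-1 mice. A single oral dose (gavage) or subcutaneous dose was given, followed 1 h later by 3 h of UVA exposure (320–400 nm). The regimen was repeated for up to 4 consecutive days, with initial doses of 30, 100 and 300 mg/kg. PTD50 was derived by the probit method. The first day of positive reaction and the no-effect dose were taken from the raw data.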

[2] = organism: Mus musculus; assay: Number of mice which show positive phototoxic reaction in 5 mice; format: functional
[3] = system: Escherichia coli; assay: In vivo efficacy in mouse protection test in Escherichia coli Vogel administered by subcutaneous injection.; format: functional; conditions: Escherichia coli, sc; read-out: PD50
Summary of the method: (§1)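 Acute lethal systemic infections in female Charles River CD-1 mice. A single dose was given at challenge, orally by gavage or by subcutaneous injection. PD50 (median protective dose, mg/kg) was determined.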

[4] = system: Escherichia coli; assay: In vivo efficacy in mouse protection test in Escherichia coli Vogel dose administered orally by gavage.; format: functional; conditions: Escherichia coli, po; read-out: PD50; summary of the method: as §1
[5] = system: Escherichia coli; assay: Minimum inhibitory concentration (MIC) against gram negative bacteria Escherichia coli H-560.; format: functional; conditions: Escherichia coli; read-out: MIC
Summary of the method: (§2)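 MICs were determined by standard broth microtitration against 11 Gram-positive and Gram-negative organisms, in µg/mL. Values come from duplicate or triplicate experiments and are accurate to ±50%.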

[6] = system: Escherichia coli; assay: Minimum inhibitory concentration (MIC) against gram negative bacteria Escherichia coli Vogel.; format: functional; conditions: Escherichia coli; read-out: MIC; summary of the method: as §2
[7] = system: Enterobacter cloacae; assay: Minimum inhibitory concentration (MIC) against gram negative bacteria Enterobacter cloacae MA-2646.; format: functional
[8] = system: Klebsiella pneumoniae; assay: Minimum inhibitory concentration (MIC) against gram negative bacteria Klebsiella pneumoniae MGH-2.; format: functional; conditions: Klebsiella pneumoniae; read-out: MIC; summary of the method: as §2
[9] = organism: Mus musculus; assay: Dose required to induce phototoxic reaction in 50% of mice by probit method at different dosage forms.; format: functional
[10] = organism: Mus musculus; assay: Dose which has no effect to induce phototoxic reaction in 50% of mice by probit method.; format: functional
[11] = system: Mus musculus; assay: Maximum tolerance dose was measured for phototoxic skin reaction by po administration; format: functional
[12] = Minimum inhibitory concentration (MIC) against gram negative bacteria Prot. rettgeri M-1771.; format: functional, Providencia rettgeri; conditions: Providencia rettgeri; read-out: MIC; summary of the method: as §2
[13] = system: Pseudomonas aeruginosa; assay: Minimum inhibitory concentration (MIC) against gram negative bacteria Pseudomonas aeruginosa UI-18.; format: functional; conditions: Pseudomonas aeruginosa; read-out: MIC; summary of the method: as §2
[14] = system: Staphylococcus aureus; assay: Minimum inhibitory concentration (MIC) against gram positive bacteria Staphylococcus aureus H-228.; format: functional; conditions: Staphylococcus aureus; read-out: MIC; summary of the method: as §2
[15] = system: Staphylococcus aureus; assay: Minimum inhibitory concentration (MIC) against gram positive bacteria Staphylococcus aureus UC-76.; format: functional; conditions: Staphylococcus aureus; read-out: MIC; summary of the method: as §2
[16] = system: Enterococcus faecalis; assay: Minimum inhibitory concentration (MIC) against gram positive bacteria Streptococcus faecalis MGH-2.; format: functional; conditions: Enterococcus faecalis; read-out: MIC; summary of the method: as §2
[17] = system: Streptococcus pneumoniae; assay: Minimum inhibitory concentration (MIC) against gram positive bacteria Streptococcus pneumoniae SV-1.; format: functional; conditions: Streptococcus pneumoniae; read-out: MIC; summary of the method: as §2
[18] = system: Streptococcus pyogenes; assay: Minimum inhibitory concentration (MIC) against gram positive bacteria Streptococcus pyogenes C-203.; format: functional; conditions: Streptococcus pyogenes; read-out: MIC; summary of the method: as §2
[19] = system: Streptococcus pneumoniae; assay: In vivo efficacy (s.c.) against Streptococcus pneumoniae SV-1 in mouse protection test; format: functional; conditions: Streptococcus pneumoniae, sc; read-out: PD50; summary of the method: as §1
[20] = system: Streptococcus pneumoniae; assay: In vivo efficacy (orally) against Streptococcus pneumoniae SV-1 in mouse protection test; format: functional; conditions: Streptococcus pneumoniae, po; read-out: PD50; summary of the method: as §1
[21] = system: Pseudomonas aeruginosa; assay: In vivo efficacy (s.c.) against Pseudomonas aeruginosa in mouse protection test; format: functional; conditions: Pseudomonas aeruginosa, sc; read-out: PD50; summary of the method: as §1
[22] = system: Pseudomonas aeruginosa; assay: In vivo efficacy (orally) against Pseudomonas aeruginosa in mouse protection test; format: functional; conditions: Pseudomonas aeruginosa, po; read-out: PD50; summary of the method: as §1
[23] = system: Streptococcus pyogenes; assay: In vivo efficacy (s.c.) against Streptococcus pyogenes C-203 in mouse protection test; format: functional; conditions: Streptococcus pyogenes, sc; read-out: PD50; summary of the method: as §1
[24] = system: Streptococcus pyogenes; assay: In vivo efficacy (orally) against Streptococcus pyogenes C-203 in mouse protection test; format: functional; conditions: Streptococcus pyogenes, po; read-out: PD50; summary of the method: as §1

SMILES | Day of first positve reaction [1] | No. of pos rxns [2] | ED50 [3] | ED50 [4] | MIC [5] | MIC [6] | MIC [7] | MIC [8] | PTD50 [9] | No effect dose [10] | MTD [11] | MIC [12] | MIC [13] | MIC [14] | MIC [15] | MIC [16] | MIC [17] | MIC [18] | ED50 [19] | ED50 [20] | also measured
CC1(CN)CCN(c2cc3c(cc2F)c(=O)c(C(=O)O)cn3C2CC2)C1 (stereo not drawn) | 0 | 0 | 1.7 mg/kg | 26 mg/kg | 0.025 µg/mL (≈ 0.0696 µM) | 0.025 µg/mL (≈ 0.0696 µM) | 0.05 µg/mL (≈ 0.139 µM) | 0.2 µg/mL (≈ 0.556 µM) | >100 mg/kg | 100 mg/kg | 100 mg/kg | 0.4 µg/mL (≈ 1.11 µM) | 1.6 µg/mL (≈ 4.45 µM) | 0.1 µg/mL (≈ 0.278 µM) | 0.013 µg/mL (≈ 0.0362 µM) | 0.05 µg/mL (≈ 0.139 µM) | 0.003 µg/mL (≈ 0.00835 µM) | 0.003 µg/mL (≈ 0.00835 µM) | 0.45 mg/kg | 12 mg/kg | –
NC1CCN(c2c(F)cc3c(=O)c(C(=O)O)cn(C4CC4)c3c2C(F)(F)F)CC1 | 0 | 0 | 4.5 mg/kg | 12.5 mg/kg | 0.2 µg/mL (≈ 0.484 µM) | 0.2 µg/mL (≈ 0.484 µM) | 0.2 µg/mL (≈ 0.484 µM) | 0.4 µg/mL (≈ 0.968 µM) | >100 mg/kg | 100 mg/kg | 100 mg/kg | 0.8 µg/mL (≈ 1.94 µM) | 3.1 µg/mL (≈ 7.5 µM) | 0.1 µg/mL (≈ 0.242 µM) | 0.05 µg/mL (≈ 0.121 µM) | 0.2 µg/mL (≈ 0.484 µM) | 0.2 µg/mL (≈ 0.484 µM) | 0.1 µg/mL (≈ 0.242 µM) | – | – | –
NC1CCN(c2cc3c(cc2F)c(=O)c(C(=O)O)cn3C2CC2)CC1 | 0 | 0 | 3.8 mg/kg | 18 mg/kg | 0.4 µg/mL (≈ 1.16 µM) | 0.4 µg/mL (≈ 1.16 µM) | 0.4 µg/mL (≈ 1.16 µM) | 0.8 µg/mL (≈ 2.32 µM) | >100 mg/kg | 100 mg/kg | 100 mg/kg | 1.6 µg/mL (≈ 4.63 µM) | 3.1 µg/mL (≈ 8.98 µM) | 1.6 µg/mL (≈ 4.63 µM) | 0.2 µg/mL (≈ 0.579 µM) | 0.8 µg/mL (≈ 2.32 µM) | 0.4 µg/mL (≈ 1.16 µM) | 0.4 µg/mL (≈ 1.16 µM) | – | – | –
CCn1cc(C(=O)O)c(=O)c2cc(F)c(N3CCN(C)CC3)cc21 [PEFLOXACIN] | 4 | 2 | 2 mg/kg | 3 mg/kg | 0.1 µg/mL (≈ 0.3 µM) | 0.025 µg/mL (≈ 0.075 µM) | – | 0.05 µg/mL (≈ 0.15 µM) | 265 mg/kg | >172 mg/kg | 300 mg/kg | 0.05 µg/mL (≈ 0.15 µM) | 0.4 µg/mL (≈ 1.2 µM) | 0.2 µg/mL (≈ 0.6 µM) | 0.1 µg/mL (≈ 0.3 µM) | 0.8 µg/mL (≈ 2.4 µM) | 0.8 µg/mL (≈ 2.4 µM) | 0.8 µg/mL (≈ 2.4 µM) | 96 mg/kg | > 200 mg/kg | ED50 [21]: 26 mg/kg; ED50 [22]: 38 mg/kg; ED50 [23]: 94 mg/kg; ED50 [24]: 110 mg/kg
CC1(CN)CCN(c2c(F)cc3c(=O)c(C(=O)O)cn(C4CC4)c3c2F)C1 (stereo not drawn) | 1 | 5 | 3 mg/kg | 1.8 mg/kg | 0.006 µg/mL (≈ 0.0159 µM) | 0.013 µg/mL (≈ 0.0344 µM) | 0.013 µg/mL (≈ 0.0344 µM) | 0.025 µg/mL (≈ 0.0662 µM) | <30 mg/kg | <30 mg/kg | 30 mg/kg | 0.05 µg/mL (≈ 0.132 µM) | 0.4 µg/mL (≈ 1.06 µM) | 0.013 µg/mL (≈ 0.0344 µM) | – | 0.006 µg/mL (≈ 0.0159 µM) | 0.003 µg/mL (≈ 0.00795 µM) | 0.003 µg/mL (≈ 0.00795 µM) | 0.3 mg/kg | 1.2 mg/kg | –
CCNCC1CCN(c2cc3c(cc2F)c(=O)c(C(=O)O)cn3C2CC2)C1 (stereo not drawn) | 0 | 0 | 2.4 mg/kg | 35 mg/kg | 0.05 µg/mL (≈ 0.134 µM) | 0.2 µg/mL (≈ 0.536 µM) | 0.4 µg/mL (≈ 1.07 µM) | 0.2 µg/mL (≈ 0.536 µM) | >100 mg/kg | 100 mg/kg | 100 mg/kg | 0.8 µg/mL (≈ 2.14 µM) | 1.6 µg/mL (≈ 4.28 µM) | 0.4 µg/mL (≈ 1.07 µM) | 0.013 µg/mL (≈ 0.0348 µM) | 0.2 µg/mL (≈ 0.536 µM) | 0.2 µg/mL (≈ 0.536 µM) | 0.05 µg/mL (≈ 0.134 µM) | – | – | ED50 [23]: 4.5 mg/kg; ED50 [24]: 46 mg/kg
NC1CCN(c2c(F)cc3c(=O)c(C(=O)O)cn(C4CC4)c3c2F)CC1 | 2 | 5 | 1.2 mg/kg | 3.7 mg/kg | 0.05 µg/mL (≈ 0.138 µM) | 0.1 µg/mL (≈ 0.275 µM) | 0.1 µg/mL (≈ 0.275 µM) | 0.1 µg/mL (≈ 0.275 µM) | 55 mg/kg | 30 mg/kg | 100 mg/kg | 0.2 µg/mL (≈ 0.55 µM) | 0.8 µg/mL (≈ 2.2 µM) | 0.1 µg/mL (≈ 0.275 µM) | 0.025 µg/mL (≈ 0.0688 µM) | 0.2 µg/mL (≈ 0.55 µM) | 0.4 µg/mL (≈ 1.1 µM) | 0.4 µg/mL (≈ 1.1 µM) | 3.6 mg/kg | 15 mg/kg | –
